From ChEMBL document CHEMBL3621067, “Antihyperlipidemic morpholine derivatives with antioxidant activity: An investigation of the aromatic substitution” (Bioorg Med Chem, 2015) come the findings set out here.

Where only a bound is given, the exact number is not on record here.

The test system of test [1] is Rattus norvegicus. Briefly: Antihyperlipidemic activity in Triton WR1339-induced hyperlipidemic rat assessed as reduction in plasma triglyceride level at 56 umol/kg, ip dosed 1 hr after Triton WR1339 challenge and measured 24 hrs post dose relative to control. It counts as functional. An outline of the steps:
(§1)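 Rats given Triton WR1339 to induce acute hyperlipidemia, established 24 h later; compounds given ip at 56 μmol/kg. Animals held at 22 °C on a 12 h light/dark cycle with free chow and water. Plasma lipids measured in duplicate; values are the mean of 8–10 rats per compound, expressed as % decrease versus hyperlipidemic controls; significance by Student's test.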

Test [2] deals with T1, Squalene synthase (Rattus norvegicus) (UniProt Q02769).
T1 sequence (whole entry): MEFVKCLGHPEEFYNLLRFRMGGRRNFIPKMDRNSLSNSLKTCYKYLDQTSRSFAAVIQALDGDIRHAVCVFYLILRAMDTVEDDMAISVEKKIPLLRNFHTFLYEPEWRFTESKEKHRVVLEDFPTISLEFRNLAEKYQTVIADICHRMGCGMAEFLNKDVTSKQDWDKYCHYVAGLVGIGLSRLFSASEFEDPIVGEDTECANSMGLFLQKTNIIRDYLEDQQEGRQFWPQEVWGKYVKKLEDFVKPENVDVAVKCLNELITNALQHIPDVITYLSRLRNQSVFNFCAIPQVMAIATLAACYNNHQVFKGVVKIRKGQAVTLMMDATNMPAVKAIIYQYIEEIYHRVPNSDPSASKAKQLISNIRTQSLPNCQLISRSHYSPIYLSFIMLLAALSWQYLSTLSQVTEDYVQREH
Briefly: Inhibition of squalene synthase in rat liver microsomes assessed as reduction in conversion of [3H]farnesyl pyrophosphate to squalene at 50 uM incubated for 30 mins by liquid scintillation counting. The procedure, abridged:
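Rat liver microsomes (18 μg protein/mL) in 50 mM phosphate, pH 7.4, with 10 mM MgCl2 and 0.5 mM NADPH; compounds in ethanol. Preincubated 10 min at 37 °C, then started with [3H]FPP (0.5 μM, 0.27 Ci/mmol) for 10 min at 37 °C. Stopped with 15% ethanolic KOH, heated 65 °C for 30 min, extracted into petroleum ether, and squalene counted by scintillation. Run in duplicate.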

The test system of test [3] is Rattus norvegicus. Briefly: Antihyperlipidemic activity in Triton WR1339-induced hyperlipidemic rat assessed as reduction in plasma total cholesterol at 56 umol/kg, ip dosed 1 hr after Triton WR1339 challenge and measured 24 hrs post dose relative to control. It counts as functional. An outline of the steps:
as §1

For the next test, the system named is Liver. Briefly: Antioxidant activity in rat heat-inactivated rat hepatic microsomes assessed as inhibition of TBAR level incubated for 45 mins by spectrophotometry. As to conditions: 0.75 h. Type of test: functional. An outline of the steps:
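Heat-inactivated liver microsomes from untreated rats (2.5 mg protein/mL, 4 mM fatty acid residues) with 0.2 mM ascorbic acid in Tris–HCl/KCl (50/150 mM, pH 7.4); compounds in DMSO, 10 μM to 1 mM. Incubated at 37 °C for 45 min; TBAR read at 535 against 600 nm. Run in duplicate; IC50 is the mean concentration giving 50% inhibition of control peroxidation.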

The target of test [4] is T1, Squalene synthase (Rattus norvegicus). Briefly: Inhibition of squalene synthase in rat liver microsomes assessed as reduction in conversion of [3H]farnesyl pyrophosphate to squalene at 10 uM […] by liquid scintillation counting method.
Test [5] concerns Rattus norvegicus. Briefly: Antihypercholesterolemic activity in Triton WR1339-induced hyperlipidemic rat assessed as reduction in plasma LDL-C level at 56 umol/kg, ip dosed 1 hr after Triton WR1339 challenge and measured 24 hrs post dose relative to control. It counts as functional. An outline of the steps: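 Rats, housed at 22 °C on a 12 h light/dark cycle with free chow and water, given Triton WR1339 to induce acute hyperlipidemia (established 24 h later). Compound given ip at 56 μmol/kg. Plasma LDL measured in duplicate and expressed as % decrease versus hyperlipidemic controls; mean of 8–10 rats per compound.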

The target in another test is T2, Squalene synthase (Rattus norvegicus, UniProt Q02769).
T2 sequence (Q02769 whole entry): T1 sequence (whole entry)
Briefly: Inhibition of squalene synthase in rat liver microsomes assessed as reduction in conversion of [3H]farnesyl pyrophosphate to squalene incubated for 30 mins by liquid scintillation counting.

As to `OC1(c2ccc(-c3nccs3)cc2)CN2CCCCC2CO1` (stereo unspecified), the inhibition in vivo at 56 µmol/kg in the test on Rattus norvegicus [1] is 58%; in the test with Rattus norvegicus [3], 21%. For the same molecule, the inhibition in test [2] stood at 35%. For the same molecule, in the test on Liver, the IC50 was 1000 µM.

Regarding `CN1CC(O)(c2ccc(-c3ccc(C(C)(C)C)cc3)cc2)OC2CCCCC21` (stereo unspecified), the inhibition in vivo at 56 µmol/kg was determined as 15% in the test on Rattus norvegicus [1] and 17% in the test with Rattus norvegicus [3]. The inhibition in test [4] is 67%. For the same molecule, the IC50 with Liver came to 214 µM.

As for `CCC(C)(C)C(=O)O[C@H]1C[C@@H](C)C=C2C=C[C@H](C)[C@H](CC[C@@H]3C[C@@H](O)CC(=O)O3)[C@H]21` [SIMVASTATIN], the results for the inhibition in vivo at 56 µmol/kg in the test with Rattus norvegicus [1], in the test on Rattus norvegicus [5] and in the test with Rattus norvegicus [3] were 0%, 70% and 75%, respectively.

As to `CC(C)(C)c1ccc(-c2ccc(C3(O)CN4CCCCC4CO3)cc2)cc1` (stereo unspecified), the results for the inhibition in vivo at 56 µmol/kg with Rattus norvegicus [1] and in the test on Rattus norvegicus [3] were 59% and 64%, respectively. In test [4], the inhibition came out at 40%. Moreover, the IC50 in the test with Liver was determined as 410 µM.

`CN1CC(O)(c2ccc(-c3ccc([N+](=O)[O-])cc3)cc2)OC2CCCCC21` (stereo unspecified): the inhibition in vivo at 56 µmol/kg came to 20% in the test with Rattus norvegicus [1] and 62% in the test on Rattus norvegicus [3]. Further, in the test with Liver, the IC50 came out at 57 µM.

On to `CN1CCOC(O)(c2ccc(-c3ccc(C(C)(C)C)cc3)cc2)C1` (stereo unspecified), for which the inhibition in vivo at 56 µmol/kg was determined as 47% in the test with Rattus norvegicus [1] and 45% in the test on Rattus norvegicus [3]. Further, the inhibition in test [4] worked out at 61%. Besides, in the test on Liver, the IC50 came to 91 µM.

For `O=[N+]([O-])c1ccc(-c2ccc(C3(O)CN4CCCCC4CO3)cc2)cc1` (stereo unspecified), the results for the inhibition in vivo at 56 µmol/kg in the test on Rattus norvegicus [1] and in the test with Rattus norvegicus [3] were 31% and 59%, respectively. Also, in test [4], the inhibition was found to be 43%. The IC50 in the test with Liver is 539 µM.

For the molecule `CN1CCOC(O)(c2ccc(-c3ccc([N+](=O)[O-])cc3)cc2)C1` (stereo unspecified), the inhibition in vivo at 56 µmol/kg in the test with Rattus norvegicus [1] turned out to be 44%; with Rattus norvegicus [3] it was 41%. In test [4], the inhibition was determined as 29%. The IC50 in the test with Liver came out at 73 µM.

With `CN1CC(O)(c2ccc(C3CCCCC3)cc2)OC2CCCCC21` (stereo unspecified), the inhibition in vivo at 56 µmol/kg came to 20% with Rattus norvegicus [1], 23% in the test with Rattus norvegicus [5] and 51% with Rattus norvegicus [3]. The results for the IC50 at Squalene synthase and in the test on Liver were 42 µM and 180 µM, respectively. For the same molecule, the inhibition in test [4] is 18%.

As to `CN1CCOC(O)(c2ccc3c(ccc4ccccc43)c2)C1` (stereo unspecified), the inhibition in vivo at 56 µmol/kg stood at 69% in the test with Rattus norvegicus [1], 52% with Rattus norvegicus [5] and 58% in the test on Rattus norvegicus [3]. The figures for the concentration for half-maximal inhibition (IC50) at Squalene synthase and with Liver were 8.8 µM and 174 µM, respectively. In addition, in test [4], the inhibition stood at 48%.

Take `OC1(c2ccc3c(ccc4ccccc43)c2)CN2CCCCC2CO1` (stereo unspecified): the figures for the inhibition in vivo at 56 µmol/kg in the test on Rattus norvegicus [1], in the test on Rattus norvegicus [5] and in the test with Rattus norvegicus [3] were 66%, 53% and 40%, respectively. Moreover, the IC50 on Squalene synthase stood at 0.7 µM; with Liver, 198 µM. Besides, the inhibition in test [4] is 87%.

With `OC1(c2ccc(C3CCCCC3)cc2)CN2CCCCC2CO1` (stereo unspecified), the inhibition in vivo at 56 µmol/kg in the test on Rattus norvegicus [1] was found to be 70%; in the test with Rattus norvegicus [5] it was 62%; in the test with Rattus norvegicus [3] it was 80%. In addition, the IC50 on Squalene synthase worked out at 80 µM; in the test with Liver, 700 µM. In addition, the inhibition in test [4] was determined as 9%.

On to `CN1CC(O)(c2ccc(-c3nccs3)cc2)OC2CCCCC21` (stereo unspecified), for which the inhibition in test [2] worked out at 29%.

Turning to `CN1CCOC(O)(c2ccc(C3CCCCC3)cc2)C1` (stereo unspecified), the results for the inhibition in vivo at 56 µmol/kg with Rattus norvegicus [1], in the test with Rattus norvegicus [5] and in the test on Rattus norvegicus [3] were 34%, 36% and 44%, respectively. The IC50 is over 100 µM on Squalene synthase and 190 µM in the test on Liver. The inhibition in test [4] turned out to be 0%.

`CN1CC(O)(c2ccc3c(ccc4ccccc43)c2)OC2CCCCC21` (stereo unspecified): the inhibition in vivo at 56 µmol/kg stood at 59% with Rattus norvegicus [1], 20% with Rattus norvegicus [5] and 49% in the test on Rattus norvegicus [3]. Also, the results for the IC50 at Squalene synthase and in the test on Liver were 5.5 µM and 191 µM, respectively. Besides, in test [4], the inhibition was 76%.

Turning to `CN1CCOC(O)(c2ccc(-c3nccs3)cc2)C1` (stereo unspecified), the inhibition in test [2] came to 30%.

`Oc1ccc(-c2ccc(C3(O)CN4CCCCC4CO3)cc2)cc1` (stereo unspecified): the values for the inhibition in vivo at 56 µmol/kg with Rattus norvegicus [1] and in the test on Rattus norvegicus [3] were 43% and 40%, respectively. In addition, the inhibition in test [4] amounted to 7%. The IC50 in the test with Liver stood at 134 µM.

Regarding `CN1CC(O)(c2ccc(-c3ccc(O)cc3)cc2)OC2CCCCC21` (stereo unspecified), the values for the inhibition in vivo at 56 µmol/kg with Rattus norvegicus [1] and in the test on Rattus norvegicus [3] were 48% and 54%, respectively. Also, the inhibition in test [4] was 61%. Moreover, the IC50 in the test with Liver is 135 µM.
